Experimental findings from ChEMBL document CHEMBL3877334, “Structural Requirements of HDAC Inhibitors: SAHA Analogues Modified at the C2 Position Display HDAC6/8 Selectivity” (ACS Med Chem Lett, 2017) are described below.

In experiment [1] the target is T1, Protein deacetylase HDAC6 (Homo sapiens) (UniProt Q9UBN7).
T1 sequence (whole entry): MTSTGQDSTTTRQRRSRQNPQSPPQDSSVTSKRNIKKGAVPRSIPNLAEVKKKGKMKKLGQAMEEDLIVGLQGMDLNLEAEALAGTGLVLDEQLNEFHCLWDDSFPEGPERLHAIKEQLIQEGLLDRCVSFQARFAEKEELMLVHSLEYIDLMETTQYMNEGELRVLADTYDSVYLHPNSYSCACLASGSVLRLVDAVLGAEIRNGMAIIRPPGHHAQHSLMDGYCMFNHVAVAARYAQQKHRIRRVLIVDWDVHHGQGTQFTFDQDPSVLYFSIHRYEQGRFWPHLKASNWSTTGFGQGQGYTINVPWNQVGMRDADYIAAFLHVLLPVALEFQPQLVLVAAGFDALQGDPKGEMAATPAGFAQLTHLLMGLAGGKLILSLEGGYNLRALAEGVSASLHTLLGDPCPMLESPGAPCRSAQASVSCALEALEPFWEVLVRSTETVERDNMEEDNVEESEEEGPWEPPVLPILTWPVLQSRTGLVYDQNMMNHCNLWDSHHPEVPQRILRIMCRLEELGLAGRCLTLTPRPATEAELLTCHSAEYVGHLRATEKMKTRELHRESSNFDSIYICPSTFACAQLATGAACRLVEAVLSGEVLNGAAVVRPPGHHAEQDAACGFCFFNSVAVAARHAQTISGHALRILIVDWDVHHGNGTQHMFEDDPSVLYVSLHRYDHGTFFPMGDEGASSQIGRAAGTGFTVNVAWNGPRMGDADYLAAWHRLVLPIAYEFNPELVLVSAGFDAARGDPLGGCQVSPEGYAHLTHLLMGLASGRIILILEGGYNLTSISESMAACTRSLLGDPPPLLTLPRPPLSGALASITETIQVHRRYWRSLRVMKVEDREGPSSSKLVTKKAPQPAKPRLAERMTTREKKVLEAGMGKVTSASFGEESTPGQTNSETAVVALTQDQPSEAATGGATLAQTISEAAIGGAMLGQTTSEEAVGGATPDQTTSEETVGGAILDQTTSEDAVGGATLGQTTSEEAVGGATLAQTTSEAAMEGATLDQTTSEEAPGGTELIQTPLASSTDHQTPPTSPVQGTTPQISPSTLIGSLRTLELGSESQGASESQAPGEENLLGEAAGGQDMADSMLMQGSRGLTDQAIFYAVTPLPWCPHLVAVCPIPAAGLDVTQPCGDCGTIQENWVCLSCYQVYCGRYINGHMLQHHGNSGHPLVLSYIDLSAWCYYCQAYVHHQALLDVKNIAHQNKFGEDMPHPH
The experiment in a line: Inhibition of HDAC6 in human HeLaS3 cells at 5 uM preincubated for 15 mins followed by HDAC-Glo substrate addition measured after 30 to 45 mins by ELISA. The class given is cell-based. As to conditions: HeLa S3. The gist of the method: (§1)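 ELISA-based HDAC activity assay using mammalian-derived HDAC1, -2, -3 and -6. Each analogue was screened at a single concentration, 5 or 10 μM. Data are mean percent deacetylase activity from at least three independent trials with standard error.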
(In general: ELISA stands for enzyme-linked immunosorbent assay.)

Experiment [2] concerns the target T2, Protein deacetylase HDAC6 (Homo sapiens, UniProt Q9UBN7).
T2 sequence (Q9UBN7 whole entry): T1 sequence (whole entry)
The experiment can be described thus: Inhibition of HDAC6 in human HeLaS3 cells preincubated for 15 mins followed by HDAC-Glo substrate addition measured after 30 to 45 mins by ELISA. It counts as cell-based, HeLa S3.

Experiment [3] in a line: cells. It counts as functional, cell-based. As to conditions: Homo sapiens, Jurkat, 44 h.
For the next experiment, the target named is T3, Histone deacetylase 8 (Homo sapiens, UniProt Q9BY41).
T3 sequence (Q9BY41 whole entry): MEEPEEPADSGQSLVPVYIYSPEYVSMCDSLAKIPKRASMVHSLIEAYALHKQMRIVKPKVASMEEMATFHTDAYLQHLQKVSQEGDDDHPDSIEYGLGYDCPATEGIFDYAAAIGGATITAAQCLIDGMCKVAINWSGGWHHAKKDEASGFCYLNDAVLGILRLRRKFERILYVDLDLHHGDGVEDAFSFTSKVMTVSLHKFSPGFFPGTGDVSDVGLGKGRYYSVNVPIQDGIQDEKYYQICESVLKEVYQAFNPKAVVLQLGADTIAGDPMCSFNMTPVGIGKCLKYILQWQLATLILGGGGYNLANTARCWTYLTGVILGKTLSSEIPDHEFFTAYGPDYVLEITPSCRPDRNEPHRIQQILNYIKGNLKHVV
The experiment in a line: Inhibition of full length human C-terminal His-tag HDAC8 expressed in baculovirus expression system preincubated for 15 mins followed by HDAC-Glo substrate addition measured after 30 to 45 mins by ELISA.

Experiment [4] has as its system HeLa S3. The experiment in a line: Selectivity ratio of IC50 for HDAC1 in human HeLaS3 cells to IC50 for HDAC6 in human HeLaS3 cells. It counts as cell-based. The essentials:
(§2)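 Ratio of IC50 values measured with the ELISA-based HDAC activity assay using mammalian-derived HDAC isoforms. Each IC50 is the mean of at least two independent trials with standard error.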

For experiment [5], the target named is T1, Protein deacetylase HDAC6 (Homo sapiens). The experiment in a line: Inhibition of HDAC6 in human U937 cells assessed as increase in alpha-tubulin acetylation at Lys-40 residue after 18 hrs by Western blot method. The class given is cell-based. The conditions noted are these: U-937. The gist of the method: (§3)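 U937 myeloid leukemia cells were treated with compound, with a 1% DMSO control. For the concentration series the range was 10–60 μM. Cells were then lysed, run on SDS-PAGE and Western blotted for acetyl-α-tubulin and acetyl-histone H3, with GAPDH as load control. Band intensities were quantified as fold increase, given as mean of four independent trials with standard error.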
A general note: In western blotting, separated proteins are transferred to a membrane and probed.

In the next experiment the target is Histone deacetylase 3 (Homo sapiens, UniProt O15379). The experiment in a line: Inhibition of HDAC3 in human HeLaS3 cells preincubated for 15 mins followed by HDAC-Glo substrate addition measured after 30 to 45 mins by ELISA. It counts as cell-based, HeLa S3.
Histone deacetylase 3, sequence (O15379 whole entry): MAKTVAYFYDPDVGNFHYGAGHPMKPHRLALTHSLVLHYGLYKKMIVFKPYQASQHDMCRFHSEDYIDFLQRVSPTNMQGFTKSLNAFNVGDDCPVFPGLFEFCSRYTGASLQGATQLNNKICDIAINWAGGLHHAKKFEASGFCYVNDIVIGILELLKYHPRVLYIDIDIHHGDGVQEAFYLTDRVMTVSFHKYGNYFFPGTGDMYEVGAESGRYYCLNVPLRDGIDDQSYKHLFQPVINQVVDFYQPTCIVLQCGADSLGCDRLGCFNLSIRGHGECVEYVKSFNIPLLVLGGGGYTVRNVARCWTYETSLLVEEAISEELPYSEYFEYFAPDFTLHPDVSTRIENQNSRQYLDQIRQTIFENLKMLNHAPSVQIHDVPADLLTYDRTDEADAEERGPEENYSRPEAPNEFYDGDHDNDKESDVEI
The target of a further experiment is Histone deacetylase 1 (Homo sapiens, UniProt Q13547). The experiment in a line: Inhibition of HDAC1 in human HeLaS3 cells preincubated for 15 mins followed by HDAC-Glo substrate addition measured after 30 to 45 mins by ELISA. It counts as cell-based, HeLa S3.
Histone deacetylase 1, sequence (Q13547 whole entry): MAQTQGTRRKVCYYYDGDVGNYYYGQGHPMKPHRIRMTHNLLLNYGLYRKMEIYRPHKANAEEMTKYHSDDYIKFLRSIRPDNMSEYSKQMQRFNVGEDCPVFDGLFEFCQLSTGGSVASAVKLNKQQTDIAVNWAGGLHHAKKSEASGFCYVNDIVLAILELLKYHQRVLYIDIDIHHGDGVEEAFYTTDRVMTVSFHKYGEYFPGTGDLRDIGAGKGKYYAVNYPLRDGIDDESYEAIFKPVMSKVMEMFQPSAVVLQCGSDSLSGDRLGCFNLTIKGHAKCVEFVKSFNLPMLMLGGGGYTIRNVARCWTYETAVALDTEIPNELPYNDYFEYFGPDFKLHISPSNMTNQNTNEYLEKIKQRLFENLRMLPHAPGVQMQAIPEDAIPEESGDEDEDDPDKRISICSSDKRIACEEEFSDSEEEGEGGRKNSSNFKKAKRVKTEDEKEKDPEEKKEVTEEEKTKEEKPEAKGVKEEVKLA
Experiment [6] is described as follows: cells. The class given is functional, cell-based. As to conditions: Homo sapiens, MOLM-13, 44 h.
For experiment [7], the system named is HeLa S3. The experiment in a line: Selectivity ratio of IC50 for HDAC3 in human HeLaS3 cells to IC50 for full length human C-terminal His-tag HDAC8 expressed in baculovirus expression system.
Experiment [8] can be described thus: cells. It counts as functional, cell-based. As to conditions: Homo sapiens, U-937, 44 h.
The target in a further experiment is Histone deacetylase 2 (Homo sapiens, UniProt Q92769). The experiment in a line: Inhibition of HDAC2 in human HeLaS3 cells preincubated for 15 mins followed by HDAC-Glo substrate addition measured after 30 to 45 mins by ELISA. It counts as cell-based, HeLa S3.
Histone deacetylase 2, sequence (Q92769 whole entry): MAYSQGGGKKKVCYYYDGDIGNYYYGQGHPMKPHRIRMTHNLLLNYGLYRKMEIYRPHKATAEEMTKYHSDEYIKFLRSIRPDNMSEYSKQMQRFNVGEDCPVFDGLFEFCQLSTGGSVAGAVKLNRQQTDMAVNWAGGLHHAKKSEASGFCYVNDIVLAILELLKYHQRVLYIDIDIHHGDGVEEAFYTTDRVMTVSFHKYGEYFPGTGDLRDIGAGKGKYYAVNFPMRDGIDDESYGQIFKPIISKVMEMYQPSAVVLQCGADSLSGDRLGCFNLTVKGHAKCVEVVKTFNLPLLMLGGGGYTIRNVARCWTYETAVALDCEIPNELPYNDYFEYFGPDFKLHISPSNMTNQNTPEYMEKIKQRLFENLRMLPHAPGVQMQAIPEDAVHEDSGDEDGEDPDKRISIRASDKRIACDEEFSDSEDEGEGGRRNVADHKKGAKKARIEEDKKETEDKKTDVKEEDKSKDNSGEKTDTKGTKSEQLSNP
Experiment [9] concerns HeLa S3. The experiment can be described thus: Selectivity ratio of IC50 for HDAC1 in human HeLaS3 cells to IC50 for full length human C-terminal His-tag HDAC8 expressed in baculovirus expression system.
Experiment [10] concerns HeLa S3. The experiment in a line: Selectivity ratio of IC50 for HDAC2 in human HeLaS3 cells to IC50 for full length human C-terminal His-tag HDAC8 expressed in baculovirus expression system.
Experiment [11] can be described thus: Cytotoxicity against human Jurkat cells assessed as cell viability at 10 uM after 44 hrs by MTT assay relative to control. The class given is functional. The conditions noted are these: read-out: Activity. The gist of the method: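 MTT viability assay in Jurkat cells at 1 and 10 μM. Data are mean percent viability from at least three independent trials with standard error.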
For orientation: Tetrazolium assays rely on reduction of a dye to a coloured formazan, in cell work by metabolically active cells.

Experiment [12] concerns HeLa S3. The experiment can be described thus: Selectivity ratio of IC50 for HDAC2 in human HeLaS3 cells to IC50 for HDAC6 in human HeLaS3 cells. The class given is cell-based. The essentials: as §2
In experiment [13] the test system is HeLa S3. The experiment can be described thus: Selectivity ratio of IC50 for HDAC3 in human HeLaS3 cells to IC50 for HDAC6 in human HeLaS3 cells. The class given is cell-based. The essentials:
as §2

Experiment [14] addresses T1, Protein deacetylase HDAC6 (Homo sapiens). The experiment can be described thus: Inhibition of HDAC6 in human U937 cells assessed as increase in alpha-tubulin acetylation at Lys-40 residue at 30 uM after 18 hrs by Western blot method. The class given is cell-based. As to conditions: U-937. The essentials:
as §3

Experiment [15] shares this target. The experiment can be described thus: Inhibition of HDAC6 in human HeLaS3 cells at 10 uM preincubated for 15 mins followed by HDAC-Glo substrate addition measured after 30 to 45 mins by ELISA. It counts as cell-based. The conditions noted are these: HeLa S3. The essentials:
as §1

pEC50, pIC50: −log10 of the molar value. Active and inactive are the calls of the source. No cut-off for these calls is given here.

With `CCCCCCC(CCCCCC(=O)Nc1ccccc1)C(=O)NO` (stereo not drawn), the inhibition entry in experiment [1] and in experiment [14] was “Active” each time. Besides, the pIC50 (commonly −log10 of the IC50, conventionally taken in molar units) in experiment [2] was 6.22; against Histone deacetylase 8, 5.70; against Histone deacetylase 3 it was 4.01; against Histone deacetylase 1 it was 3.74; at Histone deacetylase 2 it was 3.74. In addition, the pEC50 (commonly −log10 of the EC50, conventionally taken in molar units) in the experiment “cells [3]” was 4.93; in “cells [6]”, 4.98; in “cells [8]” it was 4.86. Also, the Ratio IC50 with HeLa S3 [4], with HeLa S3 [7], with HeLa S3 [9], in the experiment on HeLa S3 [10], with HeLa S3 [12] and in the experiment with HeLa S3 [13] was 49 to 300 throughout. Moreover, the inhibition result in experiment [5] is “Dose-dependent effect”. Besides, the viability at 10 µM in experiment [11] is 47%.

Turning to `CC(CCCCCC(=O)Nc1ccccc1)C(=O)NO` (stereo not drawn), the inhibition entry in [1] was “Active”.

As for `C=CCC(CCCCCC(=O)Nc1ccccc1)C(=O)NO` (stereo not drawn), the inhibition result in experiment [1] is “Active”.

On to `C#CCC(CCCCCC(=O)Nc1ccccc1)C(=O)NO` (stereo not drawn), for which the inhibition entry in [1] was “Active”.

`CCC(CCCCCC(=O)Nc1ccccc1)C(=O)NO` (stereo not drawn): the inhibition entry in experiment [1] was “Active”.

For `CCCCCC[C@@H](CCCCCC(=O)Nc1ccccc1)C(=O)NO`, the pIC50 at Histone deacetylase 8 was 5.51; on Histone deacetylase 3, 3.28; at Histone deacetylase 1, 3.48; on Histone deacetylase 2 it was 3.24. Moreover, the Ratio IC50 with HeLa S3 [7], in the experiment with HeLa S3 [9] and in the experiment with HeLa S3 [10] was 106 to 187 each time.

As for `CCCCCC(CCCCCC(=O)Nc1ccccc1)C(=O)NO` (stereo not drawn), the inhibition result in experiment [1] and in experiment [14] was “Active” in each case. The pIC50 in experiment [2] is 6.07; against Histone deacetylase 8 it was 5.89; against Histone deacetylase 3, 4.37; on Histone deacetylase 1 it was 4.32; against Histone deacetylase 2, 4.24. Besides, the Ratio IC50 with HeLa S3 [4], with HeLa S3 [7], in the experiment on HeLa S3 [9], with HeLa S3 [10], in the experiment on HeLa S3 [12] and with HeLa S3 [13] was 33 to 92 in each case.

On Histone deacetylase 8, `CCCCCC[C@H](CCCCCC(=O)Nc1ccccc1)C(=O)NO` gave a pIC50 of 6.15.

For `CCCCC(CCCCCC(=O)Nc1ccccc1)C(=O)NO` (stereo not drawn), the inhibition entry in [15] was “Active”.

In the case of `O=C(CCCCCC(Cc1ccccc1)C(=O)NO)Nc1ccccc1` (stereo not drawn), the inhibition result in [1] and in experiment [14] was “Active” in each case. For the same compound, the pIC50 in experiment [2] is 5.82; on Histone deacetylase 8, 5.92; against Histone deacetylase 3 it was 4.04; on Histone deacetylase 1, 4.08; against Histone deacetylase 2, 3.96. The Ratio IC50 in the experiment with HeLa S3 [4], in the experiment on HeLa S3 [7], in the experiment with HeLa S3 [9], in the experiment on HeLa S3 [10], with HeLa S3 [12] and in the experiment with HeLa S3 [13] was 33 to 92 in each case.

Consider `CCCC(CCCCCC(=O)Nc1ccccc1)C(=O)NO` (stereo not drawn), for which the inhibition result in experiment [1] was “Active”.
